This is a sample that favours compounds with a hit; in the whole collection about 2.3% have one here.
TRPC4 inh: blocks the mouse TRPC4 cation channel; B-score at 10 µM; Q9QUQ5; HEK293 TRPC4beta/mu-opioid, DAMGO-evoked Fluo4 calcium flux; stronger effect = lower value; 300,000 tested, 0.39% active;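 active means B-score over 3 SD under the library average, no early fluorescence shift, positive overall ratio signal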
Target sequence (Q9QUQ5 whole entry, looked up): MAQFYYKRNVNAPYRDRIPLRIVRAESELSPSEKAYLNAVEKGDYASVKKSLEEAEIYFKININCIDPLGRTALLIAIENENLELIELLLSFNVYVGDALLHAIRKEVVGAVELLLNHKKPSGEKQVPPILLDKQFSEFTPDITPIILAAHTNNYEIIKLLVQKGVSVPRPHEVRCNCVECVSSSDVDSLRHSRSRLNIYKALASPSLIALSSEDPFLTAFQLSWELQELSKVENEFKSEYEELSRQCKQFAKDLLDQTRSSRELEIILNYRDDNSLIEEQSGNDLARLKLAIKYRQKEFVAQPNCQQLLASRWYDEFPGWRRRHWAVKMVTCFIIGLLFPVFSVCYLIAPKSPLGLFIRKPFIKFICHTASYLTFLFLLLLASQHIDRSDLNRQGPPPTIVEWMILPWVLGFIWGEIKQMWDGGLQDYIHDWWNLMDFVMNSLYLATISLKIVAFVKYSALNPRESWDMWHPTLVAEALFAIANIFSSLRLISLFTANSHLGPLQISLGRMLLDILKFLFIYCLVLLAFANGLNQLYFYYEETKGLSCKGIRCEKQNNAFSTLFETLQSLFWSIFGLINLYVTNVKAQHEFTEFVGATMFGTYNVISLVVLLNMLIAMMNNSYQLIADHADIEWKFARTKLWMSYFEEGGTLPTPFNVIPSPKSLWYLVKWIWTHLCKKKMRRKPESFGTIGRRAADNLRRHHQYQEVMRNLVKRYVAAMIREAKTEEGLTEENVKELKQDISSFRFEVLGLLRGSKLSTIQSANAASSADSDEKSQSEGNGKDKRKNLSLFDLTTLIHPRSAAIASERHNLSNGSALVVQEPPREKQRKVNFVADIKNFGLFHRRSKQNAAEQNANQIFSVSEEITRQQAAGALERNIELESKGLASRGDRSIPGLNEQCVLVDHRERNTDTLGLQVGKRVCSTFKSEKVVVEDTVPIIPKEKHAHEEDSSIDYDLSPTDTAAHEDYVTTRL
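Assay system: HEK293 cells with stable TRPC4beta plus mu-opioid receptor expression; Probe or stimulus: DAMGO in two steps, submaximal then maximal; Dosing: single-point compound dosing; Measured by: Fluo4 calcium-dye fluorescence, kinetic read; Read-out basis: B score from integrated Fluo4 fluorescence ratio.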
TRPC4 agonist: opens the mouse TRPC4 cation channel | Q9QUQ5 | HEK293 TRPC4beta/mu-opioid, Fluo4 calcium fluorescence; stronger effect = higher value | B-score at 10 µM | 310,000 tested, 0.49% active;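 active means B-score above 5 SD of library B-scores, and initial fluorescence ratio not above library mean plus 5 SD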;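 further: positive B-score marks a calcium rise read as TRPC4 activation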
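System – HEK293 cells stably co-expressing mouse TRPC4beta and mu-opioid receptor · Signal – Fluo4 calcium-sensitive dye fluorescence, kinetic, 1 Hz baseline · Benchmarks – buffer (low) and maximal DAMGO (high) · Read-out – B score of integrated fluorescence ratio per well · Incubation – dye loading 45 min room temperature, 110 s kinetic read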
TRPC6 inh: inhibitors of mouse TRPC6 channel; Q61143; HEK293-TRPC6, membrane potential dye, ACh-evoked depolarization; stronger effect = lower value; B-score at 10 µM; 310,000 tested, 1.1% active;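 active means B-score under library mean minus 3 SD, initial fluorescence not abnormally high, positive integrated signal ratio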;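 further: B-score derived from integrated fluorescence ratio over the kinetic read; more negative B-score means stronger inhibition of depolarization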
TRPC6 activator: activates the mouse TRPC6 cation channel | Q61143 | AID 2550 | 310,000 tested, 0.13% active | HEK293-TRPC6 membrane potential dye fluorescence; stronger effect = higher value | B-score at 10 µM;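 active means B-score of the integrated fluorescence ratio above library mean plus 3 SD, and starting fluorescence ratio within library mean plus 5 SD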;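 further: higher score means more depolarization so channel activation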
TRPC4 potent: allosteric potentiators of mouse TRPC4 channel. Q9QUQ5. HEK293 TRPC4beta/mu-opioid, DAMGO EC20, Fluo-4 Ca2+ flux; stronger effect = higher value. B-score at 10 µM. 310,000 tested, 0.42% active;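 active means B-score of calcium response area above 5 SD of library B-scores, with initial fluorescence ratio within 5 SD of library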;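 further: B-score of integrated fluorescence ratio over time as area under calcium response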
TRPC4 sel inh 2: second check of whether TRPC6 inhibitors also affect mouse TRPC4; shares compounds with TRPC6 inh; HEK293 TRPC4/MOR, membrane potential dye fluorescence; channel activated by saturating DAMGO dose; inhibition, % at 10 µM; 920 tested, 42% active; AID 2776;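 active means compounds whose fluorescence signal differed from control wells by over 3 SD, either direction, in both duplicate plates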
TRPC4 spec: selectivity of TRPC6 inhibitors: effect on mouse TRPC4; shares compounds with TRPC6 inh; HEK293 TRPC4/mu-opioid, membrane potential fluorescence; activity change, negative = inhibition, % at 10 µM; 920 tested, 61% active; AID 2777;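 active means rise or fall in signal beyond 3 SD of buffer-only wells in both replicate plates, either sign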;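 further: integrated kinetic ratio of fluorescence range over baseline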
HEK293 MPD ctr 2-1: second counter-screen for TRPC6 inhibitors: parental HEK293 cells. shares compounds with TRPC6 inh. parental HEK293 membrane potential dye fluorescence; maximal acetylcholine challenge after compound addition. signal change vs control, % at 10 µM. 920 tested, 31% active. AID 2779;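 active means membrane potential signal moving either way by over 3 SD of the maximum-effect control, in both duplicate plates, meaning non-specific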
HEK293 MPD ctr-1: checks TRPC6 inhibitor effects in parental HEK293 cells; shares compounds with TRPC6 inh; parental HEK293 membrane potential dye fluorescence; membrane potential signal change, % at 10 µM; 920 tested, 60% active; AID 2780;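 active means membrane potential signal shifting up or down by more than 3 SD of buffer-only wells, on both duplicate plates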
HEK293 MPD ctr-2: counter-screen for TRPC6 modulators: effect in parental HEK293 cells; 2,400 tested, 51% active; AID 488924; membrane potential dye fluorescence; shares compounds with TRPC6 inh; membrane potential signal change, % at 10 µM;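 active means membrane potential signal moves up or down beyond 5 SD from buffer-only wells, on both duplicate plates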
HEK293 MPD ctr 2-2: second counter-screen for TRPC6 modulators: effect in parental HEK293 cells; shares compounds with TRPC6 inh; membrane potential dye fluorescence; after compound, maximal acetylcholine stimulation; inhibition, % at 10 µM; 2,400 tested, 14% active;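 active means membrane potential signal drops by more than 5 SD from the mean control signal, in both duplicate plates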;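 further: plate controls were acetylcholine ECmax control wells for no effect and buffer only wells for full effect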
TRPC4/MOR mod: tests whether TRPC6 modulators also affect mouse TRPC4. shares compounds with TRPC6 inh. HEK293 TRPC4/mu-opioid, membrane potential fluorescence. percent change from control (negative = decrease, positive = increase), % at 10 µM. 2,400 tested, 69% active. AID 488927;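 active means membrane potential signal moved up or down beyond 5 SD of buffer control wells, in both duplicate plates, actives on both sides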;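 further: plate controls were assay buffer wells for no effect and DAMGO maximal-effect wells for full effect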
TRPC4/MOR inh 2: mouse TRPC4 off-target activity of TRPC6 modulators, second screen; AID 488928; inhibition, % at 10 µM; shares compounds with TRPC6 inh; HEK293 TRPC4/mu-opioid, membrane potential dye fluorescence; stimulated with maximal-effect DAMGO; 2,400 tested, 55% active;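 active means drop in membrane potential signal beyond 5 SD of the control wells in both duplicate plates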;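 further: TRPC4 counter screen for TRPC6 hits run under conditions tuned for TRPC6 not TRPC4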
TRPC6 block conf: confirmation of mouse TRPC6 inhibitors. 3,300 tested, 43% active. inhibition, % at 10 µM. HEK293-TRPC6, membrane potential dye, ACh-evoked depolarization. AID 488960. shares compounds with TRPC6 inh;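 active means fluorescence ratio falls more than 5 SD below the full-stimulation control mean, in both duplicate runs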;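 further: integrated fluorescence ratio of peak minus minimum over baseline after agonist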
TRPC6 act conf: mouse TRPC6 activator confirmation; shares compounds with TRPC6 inh; 2,800 tested, 11% active; HEK293-TRPC6 membrane potential dye fluorescence, FDSS; AID 488961; activation, % at 10 µM;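 active means ratio signal rise beyond 5 SD above unstimulated control wells' mean, seen in both duplicate runs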;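 further: plate controls were buffer EC0 wells for no effect and acetylcholine ECmax response for full effect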
* marks the source's active call; other numbers are inactive results; i = inactive; x = no result given.

SMILES	TRPC4 inh	TRPC4 agonist	TRPC6 inh	TRPC6 activator	TRPC4 potent	HEK293 MPD ctr-2	HEK293 MPD ctr 2-2	TRPC4/MOR mod	TRPC4/MOR inh 2	TRPC6 block conf	TRPC6 act conf	others
Nc1cc(Cl)ccc1N1CCCCCC1	i	i	i	i	i	x	x	x	x	x	x
c1ccc(Cn2nnc3cnccc32)cc1	-5*	i	-8.1*	i	i	x	x	x	x	i	i	TRPC4 sel inh 2=i;TRPC4 spec=i;HEK293 MPD ctr 2-1=i;HEK293 MPD ctr-1=i
CN(C)C(=O)c1cc(C(=O)c2c(F)cccc2F)c[nH]1	i	i	i	i	i	x	x	x	x	x	x
Cn1c(=Nc2ccc(N3CCOCC3)cc2)ccc2ccccc21	i	i	-6*	i	i	-76%*	i	-16%*	i	41%*	i
CN(C)CCC(Oc1ccccc1OCc1ccccc1)c1ccccc1 (stereo not drawn)	i	i	-5.9*	i	i	257%*	i	49%*	85%*	44%*	x
O=C(NCCCNCCCNC(=O)c1ccc(/C=N/O)nc1)c1ccc(/C=N/O)nc1	i	i	i	i	i	x	x	x	x	x	x
CS(=O)(=O)Cc1cccc(C(=O)NN(c2ccccc2)c2ccccc2)c1	i	i	i	i	i	x	x	x	x	x	x
Cc1ccccc1CN1CCCC(C(=O)Nc2ccccc2Oc2cccnc2)C1 (stereo not drawn)	-7*	i	i	i	i	x	x	x	x	x	x
Brc1ccc(/C=N/Nc2ccc3ccccc3n2)cc1	i	i	i	i	i	x	x	x	x	x	x
Cc1cc(=O)c(C(=O)O)nn1-c1ccc(Cl)cc1	i	i	i	i	i	x	x	x	x	x	x
O=C(Nc1nnc(C2=COCCO2)o1)c1cccc([N+](=O)[O-])c1	i	i	i	i	i	x	x	x	x	x	x
O=C(c1cccc(Cl)c1)N1CCC(=O)N(C(COCc2cccc(Cl)c2)Cc2ccccc2)CC1 (stereo not drawn)	i	i	i	i	i	x	x	x	x	x	x
COc1cccc(N/C(N)=N/c2nc(C)cc(=O)[nH]2)c1	i	i	i	i	i	x	x	x	x	x	x
COc1ccc(-c2cc(N3CCCC3)n3ncnc3n2)cc1	i	i	-6.5*	i	i	134%*	i	26%*	i	i	x
CCN1C(=O)/C(=C/C=C2\N(CC)c3cc(S(=O)(=O)N(C)C)ccc3N2c2ccccc2)SC1=S	i	i	i	16*	20*	366%*	i	87%*	i	i	i
COc1cc(C(CCN2CCCC(C)C2)c2c(OC)cc(OC)c3c(-c4ccccc4)cc(=O)oc23)cc(OC)c1OC (stereo not drawn)	i	i	-7.8*	i	i	x	x	x	x	i	i	TRPC4 sel inh 2=44%*;TRPC4 spec=-11%*;HEK293 MPD ctr 2-1=i;HEK293 MPD ctr-1=i
NNc1nnc2c3cc(F)ccc3n(Cc3ccccc3)c2n1	i	i	i	i	i	x	x	x	x	x	x
O=C(NCCCn1ccnc1)C1c2ccccc2Oc2ccccc21	i	i	-6*	i	i	i	i	32%*	i	i	i
OCCNc1nc(Nc2ccccc2)nc2ccccc12	i	i	-9.6*	i	i	x	x	x	x	69%*	i	TRPC4 sel inh 2=32%*;TRPC4 spec=-22%*;HEK293 MPD ctr 2-1=i;HEK293 MPD ctr-1=-224%*
COc1ccc(CCNC(=O)Cn2c(=O)n(-c3ccc(C)c(F)c3)c(=O)c3sccc32)cc1OC	i	i	i	i	i	x	x	x	x	x	x
Cc1cc(C=O)c(C)n1-c1ccc(Oc2ccc([N+](=O)[O-])cn2)cc1	i	i	i	i	i	x	x	x	x	x	x
COc1ccc(OC)c(/C=C2\SC(=S)N(C(C(=O)O)c3ccccc3)C2=O)c1 (stereo not drawn)	i	i	i	18*	i	412%*	i	83%*	i	i	175%*
CCN(CC)CCN1C(=O)Cn2c(C)c(C)c3cccc1c32	i	i	-8.4*	i	i	i	i	-18%*	61%*	53%*	i	TRPC4 sel inh 2=50%*;TRPC4 spec=-17%*;HEK293 MPD ctr 2-1=i;HEK293 MPD ctr-1=-254%*
COc1ccc(CNC2CCCC2)c(OC)c1OC	i	i	i	i	i	x	x	x	x	x	x
N#Cc1c(NCCCO)nc(NCc2ccccc2)c2c1CCN(Cc1ccccc1)C2	i	i	i	i	i	x	x	x	x	x	x
CCCn1c(C)cc(=O)c2cc(NC(=O)c3ccccn3)ccc21	i	i	-11*	i	i	-345%*	126%*	-58%*	74%*	86%*	i
CCOC1=C/C(=C/c2c(N)n3nc(-c4ccccc4)sc3nc2=O)C=CC1=O	i	i	-5.3*	13*	i	428%*	140%*	52%*	i	i	73%*
CNC(=O)CSCc1c(Cl)cccc1Cl	i	i	-11*	i	i	i	i	i	i	i	i
COc1ccc(C(=O)NCCCCCCNC(=O)c2ccc(OC)cc2)cc1	i	i	i	i	i	x	x	x	x	x	x
